Assay results from PMC8861878 (The Journal of pharmacy and pharmacology, 2020).

Columns and labels:
[1] = target: T1, UGT2B7 (Homo sapiens, UniProt P16662); assay: Inhibition of UGT2B7; type: in vitro ADME
T1 sequence (P16662 24-529): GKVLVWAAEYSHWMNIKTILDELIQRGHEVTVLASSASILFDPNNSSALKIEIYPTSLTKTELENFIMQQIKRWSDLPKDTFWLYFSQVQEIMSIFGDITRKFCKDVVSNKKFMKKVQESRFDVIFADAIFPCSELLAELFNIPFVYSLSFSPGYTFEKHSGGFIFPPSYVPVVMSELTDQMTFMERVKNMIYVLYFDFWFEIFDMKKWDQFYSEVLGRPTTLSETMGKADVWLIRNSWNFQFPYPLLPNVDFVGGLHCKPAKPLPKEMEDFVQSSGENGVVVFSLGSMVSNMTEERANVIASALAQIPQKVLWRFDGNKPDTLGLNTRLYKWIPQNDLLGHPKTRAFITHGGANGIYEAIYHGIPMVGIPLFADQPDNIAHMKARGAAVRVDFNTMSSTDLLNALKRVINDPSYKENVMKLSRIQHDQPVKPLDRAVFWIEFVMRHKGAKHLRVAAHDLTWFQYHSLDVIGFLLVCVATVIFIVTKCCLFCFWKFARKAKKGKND

[2] = target: T2, CYP1A2 (Homo sapiens, UniProt P05177); assay: Inhibition of CYP1A2; type: in vitro ADME; conditions: isobavachin 1, 10, 100 μM; substrate phenacetin (100 μM)
T2 sequence (P05177 1-516): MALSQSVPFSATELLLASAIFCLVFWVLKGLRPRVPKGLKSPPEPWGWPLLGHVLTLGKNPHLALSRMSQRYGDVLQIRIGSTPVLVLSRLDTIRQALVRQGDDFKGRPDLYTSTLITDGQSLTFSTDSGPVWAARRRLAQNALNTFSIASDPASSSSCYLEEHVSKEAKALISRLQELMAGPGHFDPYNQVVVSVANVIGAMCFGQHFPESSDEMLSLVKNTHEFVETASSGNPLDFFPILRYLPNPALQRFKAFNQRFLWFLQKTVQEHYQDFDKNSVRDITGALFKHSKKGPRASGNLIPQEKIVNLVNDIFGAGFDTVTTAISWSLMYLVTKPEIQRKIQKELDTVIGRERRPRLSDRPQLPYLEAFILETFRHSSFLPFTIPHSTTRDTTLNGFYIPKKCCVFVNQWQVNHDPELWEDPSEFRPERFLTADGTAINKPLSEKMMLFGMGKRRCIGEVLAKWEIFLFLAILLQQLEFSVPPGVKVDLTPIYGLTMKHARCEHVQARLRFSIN
Procedure, shortened: (§1)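 Recombinant human CYPs (CYP1A2 and 3A4 at 0.05 mg/ml; CYP2C8 and 2E1 at 0.1 mg/ml) with probe substrate in Tris-HCl 50 mM pH 7.4, MgCl2 5 mM and NADPH 1 mM at 37 °C for 60 min. Run without (control) or with test compound at 1, 10 or 100 μM. Acetonitrile stop; metabolite by UHPLC-TQD-MS; activity versus control, triplicate.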

[3] = test system: expressed CYP enzymes; assay: Reaction phenotyping with expressed CYP enzymes; type: in vitro ADME, human; conditions: isobavachin at 10 μM (Figure S4A)
[4] = target: T3, CYP2C8 (Homo sapiens, UniProt P10632); assay: Inhibition of CYP2C8; type: in vitro ADME; conditions: isobavachin 1, 10, 100 μM; substrate paclitaxel (60 μM)
T3 sequence (P10632 1-490): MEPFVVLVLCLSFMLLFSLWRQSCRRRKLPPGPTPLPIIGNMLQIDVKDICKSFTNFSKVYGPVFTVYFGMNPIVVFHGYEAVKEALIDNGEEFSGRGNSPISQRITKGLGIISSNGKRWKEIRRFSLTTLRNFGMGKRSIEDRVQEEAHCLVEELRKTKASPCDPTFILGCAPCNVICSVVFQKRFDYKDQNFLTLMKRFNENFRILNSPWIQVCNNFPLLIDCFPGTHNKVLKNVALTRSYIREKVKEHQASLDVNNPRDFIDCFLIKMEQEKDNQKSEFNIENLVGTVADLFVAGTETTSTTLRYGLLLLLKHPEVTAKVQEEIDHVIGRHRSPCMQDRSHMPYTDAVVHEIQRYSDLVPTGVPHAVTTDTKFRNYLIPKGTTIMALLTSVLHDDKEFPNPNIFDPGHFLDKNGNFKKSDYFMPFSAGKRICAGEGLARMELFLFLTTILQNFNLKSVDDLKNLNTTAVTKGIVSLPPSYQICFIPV
Procedure, shortened: as §1

[5] = target: T4, UGT2B4 (Homo sapiens, UniProt P06133); assay: Glucuronidation of isobavachin by recombinant UGT2B4, enzyme kinetics; type: in vitro ADME; conditions: formation of G1; Michaelis–Menten model
T4 sequence (P06133 24-528): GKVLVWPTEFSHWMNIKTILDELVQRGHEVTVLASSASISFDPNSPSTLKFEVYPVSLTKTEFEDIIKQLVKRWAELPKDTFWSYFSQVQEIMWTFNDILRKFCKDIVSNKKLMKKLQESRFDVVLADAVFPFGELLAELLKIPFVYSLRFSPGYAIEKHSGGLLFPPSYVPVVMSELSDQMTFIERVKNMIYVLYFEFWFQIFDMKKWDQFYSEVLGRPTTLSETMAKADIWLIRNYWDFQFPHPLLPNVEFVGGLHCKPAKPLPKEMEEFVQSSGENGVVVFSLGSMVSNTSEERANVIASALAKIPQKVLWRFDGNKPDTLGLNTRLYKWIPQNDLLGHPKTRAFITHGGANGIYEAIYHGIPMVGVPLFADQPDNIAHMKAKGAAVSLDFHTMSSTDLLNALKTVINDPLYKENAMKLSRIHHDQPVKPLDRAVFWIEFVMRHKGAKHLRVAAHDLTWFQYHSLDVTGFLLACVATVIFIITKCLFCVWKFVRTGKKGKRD

`CC(C)=CCc1c(O)ccc2c1O[C@H](c1ccc(O)cc1)CC2=O` [isobavachin] was tested, and the IC50 [1] was 90 ± 10 nM, the residual activities ([1]; 10 μM isobavachin) was 19.32 % of the negative control and the Ki ([1]; substrate zidovudine, mixed-type model (not selected)) was 40 ± 10 nM. The Ki ([1]; substrate zidovudine, non-competitive model (selected, smallest AIC and SC)) was 50 ± 10 nM, the Inhibition type ([1]; based on the smallest AIC and SC values) was “non-competitive inhibition mode” and the α ([1]; substrate zidovudine, mixed-type model) was 1.80 ± 0.93. For the same molecule, the inhibitory effects [2] was “negligible or weak”, the “CYP isozymes participating in oxidation” value [3] was “CYP1A1, 1A2, 1B1, 2C8, 2C9, 2C19 and 2D6 all participated in the oxidation” and the inhibitory effects [4] was “negligible or weak”. The “CLint (CLmax)” value [5] was 30.59 ± 3.28 μl/min per mg and the Vmax [5] was 81.29 ± 2.05 pmol/min per mg.
